Measured values reported in ChEMBL document CHEMBL4725234, “Structure-activity relationship analyses of fusidic acid derivatives highlight crucial role of the C-21 carboxylic acid moiety to its anti-mycobacterial activity” (Bioorg Med Chem, 2020).
Values after ≈ are worked out from the molar mass of the structure shown.

Key:
[1] = tested on: Mycobacterium tuberculosis; test: Antimycobacterial activity against Mycobacterium tuberculosis H37Rv; assay type: functional
In short: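 Drug-sensitive M. tuberculosis H37Rv grown in a glycerol-containing medium; MIC99 is the minimum concentration that inhibits growth of 99% of the bacterial population.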

CHO-K1 = test: Cytotoxicity against CHOK1 cells assessed as reduction in cell viability; assay type: cell-based; conditions: Cricetulus griseus

Row | Structure (SMILES) | MIC99 [1] [µM] | IC50 (CHO-K1) [µM]
1 | CC(=O)O[C@H]1C[C@@]2(C)[C@@H](C[C@@H](O)[C@H]3[C@@]4(C)CC[C@@H](O)[C@@H](C)[C@@H]4CC[C@@]32C)/C1=C(\CCC=C(C)C)c1n[nH]c(=S)o1 | 80 (≈ 45.8 µg/mL) | 70
2 | CCCc1noc(/C(CCC=C(C)C)=C2\[C@@H](OC(C)=O)C[C@@]3(C)[C@H]2C[C@@H](O)[C@H]2[C@@]4(C)CC[C@@H](O)[C@@H](C)[C@@H]4CC[C@@]23C)n1 | 80 (≈ 46.6 µg/mL) | 68.2
3 | CC(=O)O[C@H]1C[C@@]2(C)[C@@H](C[C@@H](O)[C@H]3[C@@]4(C)CC[C@@H](O)[C@@H](C)[C@@H]4CC[C@@]32C)/C1=C(\CCC=C(C)C)c1nc(C)no1 | > 125 | 47.8
4 | CCCS(=O)(=O)NNC(=O)/C(CCC=C(C)C)=C1\[C@@H](OC(C)=O)C[C@@]2(C)[C@H]1C[C@@H](O)[C@H]1[C@@]3(C)CC[C@@H](O)[C@@H](C)[C@@H]3CC[C@@]12C | 40 (≈ 25.5 µg/mL) | 79.7
5 | CC(=O)O[C@H]1C[C@@]2(C)[C@@H](C[C@@H](O)[C@H]3[C@@]4(C)CC[C@@H](O)[C@@H](C)[C@@H]4CC[C@@]32C)/C1=C(\CCC=C(C)C)C(=O)NNS(=O)(=O)c1ccc(C)cc1 | > 125 | 48.2
6 | CC(=O)O[C@H]1C[C@@]2(C)[C@@H](C[C@@H](O)[C@H]3[C@@]4(C)CC[C@@H](O)[C@@H](C)[C@@H]4CC[C@@]32C)/C1=C(\CCC=C(C)C)C(=O)NNS(=O)(=O)c1ccc(Cl)cc1 | > 125 | 53.2
7 | CC(=O)O[C@H]1C[C@@]2(C)[C@@H](C[C@@H](O)[C@H]3[C@@]4(C)CC[C@@H](O)[C@@H](C)[C@@H]4CC[C@@]32C)/C1=C(\CCC=C(C)C)c1n[nH]c(=O)o1 | 80 (≈ 44.5 µg/mL) | 82
8 | CCCCS(=O)(=O)NNC(=O)/C(CCC=C(C)C)=C1\[C@@H](OC(C)=O)C[C@@]2(C)[C@H]1C[C@@H](O)[C@H]1[C@@]3(C)CC[C@@H](O)[C@@H](C)[C@@H]3CC[C@@]12C | > 125 | 49.9
9 | CC(=O)O[C@H]1C[C@@]2(C)[C@@H](C[C@@H](O)[C@H]3[C@@]4(C)CC[C@@H](O)[C@@H](C)[C@@H]4CC[C@@]32C)/C1=C(\CCC=C(C)C)c1nc(-c2ccc(F)cc2)no1 | > 125 | 77.4
10 | CCc1noc(/C(CCC=C(C)C)=C2\[C@@H](OC(C)=O)C[C@@]3(C)[C@H]2C[C@@H](O)[C@H]2[C@@]4(C)CC[C@@H](O)[C@@H](C)[C@@H]4CC[C@@]23C)n1 | > 125 | 71.7
11 | CCCCCCC(=O)O[C@@H]1CC[C@@]2(C)[C@@H](CC[C@@]3(C)[C@H]2[C@H](O)C[C@H]2/C(=C(\CCC=C(C)C)C(=O)O)[C@@H](OC(C)=O)C[C@@]23C)[C@@H]1C | 5 (≈ 3.14 µg/mL) | 36.2
12 | CO[C@H]1C[C@@]2(C)[C@@H](C[C@@H](O)[C@H]3[C@@]4(C)CC[C@@H](O)[C@@H](C)[C@@H]4CC[C@@]32C)/C1=C(\CCC=C(C)C)C(=O)O | 18.7 (≈ 9.14 µg/mL) | 29
13 | CC(=O)O[C@H]1C[C@@]2(C)[C@@H](C[C@@H](O)[C@H]3[C@@]4(C)CC[C@@H](O)[C@@H](C)[C@@H]4CC[C@@]32C)/C1=C(\CCCC(C)C)C(=O)NNS(C)(=O)=O | 10 (≈ 6.11 µg/mL) | 97.8
14 | CC(=O)O[C@H]1C[C@@]2(C)[C@@H](C[C@@H](O)[C@H]3[C@@]4(C)CC/C(=N\O)[C@@H](C)[C@@H]4CC[C@@]32C)/C1=C(\CCC=C(C)C)C(=O)O | 2.5 (≈ 1.32 µg/mL) | 164
15 | CC(C)=CCC/C(C(=O)NNS(C)(=O)=O)=C1/[C@@H](O)C[C@@]2(C)[C@H]1C[C@@H](O)[C@H]1[C@@]3(C)CC[C@@H](O)[C@@H](C)[C@@H]3CC[C@@]12C | 40 (≈ 22.7 µg/mL) | 32
16 | CCO[C@H]1C[C@@]2(C)[C@@H](C[C@@H](O)[C@H]3[C@@]4(C)CC[C@@H](O)[C@@H](C)[C@@H]4CC[C@@]32C)/C1=C(\CCC=C(C)C)C(=O)O | 0.8 (≈ 0.402 µg/mL) | 48.1
17 | CC(=O)O[C@H]1C[C@@]2(C)[C@@H](C[C@@H](O)[C@H]3[C@@]4(C)CC[C@@H](O)[C@@H](C)[C@@H]4CC[C@@]32C)/C1=C(\CCC=C(C)C)C(=O)O [FUSIDIC ACID] | 0.6 (≈ 0.31 µg/mL) | > 194
